# Results as given in publication PMC7825275 (Cancer chemotherapy and pharmacology, 2019).
# Tested on: patients with advanced solid tumors
# Test: Toxicity by grade
# Type: in vivo, human
# Settings: first cycle including veliparib with carboplatin and paclitaxel, n=73
# Outline: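 Adverse events were tabulated descriptively as maximum grade in three groups: the chemotherapy-only lead-in cycle, the first veliparib-containing cycle, and all cycles. CBC and serum chemistry including liver function tests were drawn weekly during cycles 1–2, then at the start of every cycle. Veliparib was oral, twice daily on days 1–7; carboplatin/paclitaxel were IV every 21 days.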
compound,measurement,value
C[C@]1(c2nc3c(C(N)=O)cccc3[nH]2)CCCN1 [veliparib],"Alanine aminotransferase increased, Any Grade",2 (3) number of patients (%)
same,"Alanine aminotransferase increased, Grade 1",2 (3) number of patients (%)
same,"Alanine aminotransferase increased, Grade 2",0 number of patients (%)
same,"Alanine aminotransferase increased, Grade 3",0 number of patients (%)
same,"Alanine aminotransferase increased, Grade 4",0 number of patients (%)
same,"Alkaline phosphatase increased, Any Grade",2 (3) number of patients (%)
same,"Alkaline phosphatase increased, Grade 1",1 (1) number of patients (%)
same,"Alkaline phosphatase increased, Grade 2",1 (1) number of patients (%)
same,"Alkaline phosphatase increased, Grade 3",0 number of patients (%)
same,"Alkaline phosphatase increased, Grade 4",0 number of patients (%)
same,"Allergic reaction, Any Grade",3 (4) number of patients (%)
same,"Allergic reaction, Grade 1",2 (3) number of patients (%)
same,"Allergic reaction, Grade 2",0 number of patients (%)
same,"Allergic reaction, Grade 3",0 number of patients (%)
same,"Allergic reaction, Grade 4",1 (1) number of patients (%)
same,"Alopecia, Any Grade",17 (23) number of patients (%)
same,"Alopecia, Grade 1",13 (18) number of patients (%)
same,"Alopecia, Grade 2",4 (5) number of patients (%)
same,"Alopecia, Grade 3",0 number of patients (%)
same,"Alopecia, Grade 4",0 number of patients (%)
same,"Anemia, Any Grade",24 (33) number of patients (%)
same,"Anemia, Grade 1",4 (5) number of patients (%)
same,"Anemia, Grade 2",18 (25) number of patients (%)
same,"Anemia, Grade 3",2 (3) number of patients (%)
same,"Anemia, Grade 4",0 number of patients (%)
same,"Anorexia, Any Grade",4 (5) number of patients (%)
same,"Anorexia, Grade 1",4 (5) number of patients (%)
same,"Anorexia, Grade 2",0 number of patients (%)
same,"Anorexia, Grade 3",0 number of patients (%)
same,"Anorexia, Grade 4",0 number of patients (%)
same,"Anxiety, Any Grade",1 (1) number of patients (%)
same,"Anxiety, Grade 1",1 (1) number of patients (%)
same,"Anxiety, Grade 2",0 number of patients (%)
same,"Anxiety, Grade 3",0 number of patients (%)
same,"Anxiety, Grade 4",0 number of patients (%)
same,"Any adverse event, Any Grade",67 (92) number of patients (%)
same,"Any adverse event, Grade 1",57 (78) number of patients (%)
same,"Any adverse event, Grade 2",46 (63) number of patients (%)
same,"Any adverse event, Grade 3",34 (47) number of patients (%)
same,"Any adverse event, Grade 4",26 (36) number of patients (%)
same,"Arthralgia, Any Grade",6 (8) number of patients (%)
same,"Arthralgia, Grade 1",5 (7) number of patients (%)
same,"Arthralgia, Grade 2",1 (1) number of patients (%)
same,"Arthralgia, Grade 3",0 number of patients (%)
same,"Arthralgia, Grade 4",0 number of patients (%)
same,"Aspartate aminotransferase increased, Any Grade",2 (3) number of patients (%)
same,"Aspartate aminotransferase increased, Grade 1",2 (3) number of patients (%)
same,"Aspartate aminotransferase increased, Grade 2",0 number of patients (%)
same,"Aspartate aminotransferase increased, Grade 3",0 number of patients (%)
same,"Aspartate aminotransferase increased, Grade 4",0 number of patients (%)
same,"Blood bilirubin increased, Any Grade",1 (1) number of patients (%)
same,"Blood bilirubin increased, Grade 1",1 (1) number of patients (%)
same,"Blood bilirubin increased, Grade 2",0 number of patients (%)
same,"Blood bilirubin increased, Grade 3",0 number of patients (%)
same,"Blood bilirubin increased, Grade 4",0 number of patients (%)
same,"Bone pain, Any Grade",1 (1) number of patients (%)
same,"Bone pain, Grade 1",1 (1) number of patients (%)
same,"Bone pain, Grade 2",0 number of patients (%)
same,"Bone pain, Grade 3",0 number of patients (%)
same,"Bone pain, Grade 4",0 number of patients (%)
same,"Chills, Any Grade",1 (1) number of patients (%)
same,"Chills, Grade 1",1 (1) number of patients (%)
same,"Chills, Grade 2",0 number of patients (%)
same,"Chills, Grade 3",0 number of patients (%)
same,"Chills, Grade 4",0 number of patients (%)
same,"Constipation, Any Grade",6 (8) number of patients (%)
same,"Constipation, Grade 1",4 (5) number of patients (%)
same,"Constipation, Grade 2",2 (3) number of patients (%)
same,"Constipation, Grade 3",0 number of patients (%)
same,"Constipation, Grade 4",0 number of patients (%)
same,"Cough, Any Grade",2 (3) number of patients (%)
same,"Cough, Grade 1",2 (3) number of patients (%)
same,"Cough, Grade 2",0 number of patients (%)
same,"Cough, Grade 3",0 number of patients (%)
same,"Cough, Grade 4",0 number of patients (%)
same,"Creatinine increased, Any Grade",3 (4) number of patients (%)
same,"Creatinine increased, Grade 1",3 (4) number of patients (%)
same,"Creatinine increased, Grade 2",0 number of patients (%)
same,"Creatinine increased, Grade 3",0 number of patients (%)
same,"Creatinine increased, Grade 4",0 number of patients (%)
same,"Cytokine release syndrome, Any Grade",1 (1) number of patients (%)
same,"Cytokine release syndrome, Grade 1",0 number of patients (%)
same,"Cytokine release syndrome, Grade 2",1 (1) number of patients (%)
same,"Cytokine release syndrome, Grade 3",0 number of patients (%)
same,"Cytokine release syndrome, Grade 4",0 number of patients (%)
same,"Dehydration, Any Grade",1 (1) number of patients (%)
same,"Dehydration, Grade 1",0 number of patients (%)
same,"Dehydration, Grade 2",1 (1) number of patients (%)
same,"Dehydration, Grade 3",0 number of patients (%)
same,"Dehydration, Grade 4",0 number of patients (%)
same,"Diarrhea, Any Grade",5 (7) number of patients (%)
same,"Diarrhea, Grade 1",5 (7) number of patients (%)
same,"Diarrhea, Grade 2",0 number of patients (%)
same,"Diarrhea, Grade 3",0 number of patients (%)
same,"Diarrhea, Grade 4",0 number of patients (%)
same,"Dizziness, Any Grade",3 (4) number of patients (%)
same,"Dizziness, Grade 1",3 (4) number of patients (%)
same,"Dizziness, Grade 2",0 number of patients (%)
same,"Dizziness, Grade 3",0 number of patients (%)
same,"Dizziness, Grade 4",0 number of patients (%)
same,"Dry mouth, Any Grade",2 (3) number of patients (%)
same,"Dry mouth, Grade 1",2 (3) number of patients (%)
same,"Dry mouth, Grade 2",0 number of patients (%)
same,"Dry mouth, Grade 3",0 number of patients (%)
same,"Dry mouth, Grade 4",0 number of patients (%)
same,"Dysesthesia, Any Grade",1 (1) number of patients (%)
same,"Dysesthesia, Grade 1",1 (1) number of patients (%)
same,"Dysesthesia, Grade 2",0 number of patients (%)
same,"Dysesthesia, Grade 3",0 number of patients (%)
same,"Dysesthesia, Grade 4",0 number of patients (%)
same,"Dysgeusia, Any Grade",2 (3) number of patients (%)
same,"Dysgeusia, Grade 1",2 (3) number of patients (%)
same,"Dysgeusia, Grade 2",0 number of patients (%)
same,"Dysgeusia, Grade 3",0 number of patients (%)
same,"Dysgeusia, Grade 4",0 number of patients (%)
same,"Dyspepsia, Any Grade",3 (4) number of patients (%)
same,"Dyspepsia, Grade 1",2 (3) number of patients (%)
same,"Dyspepsia, Grade 2",1 (1) number of patients (%)
same,"Dyspepsia, Grade 3",0 number of patients (%)
same,"Dyspepsia, Grade 4",0 number of patients (%)
same,"Dysphagia, Any Grade",2 (3) number of patients (%)
same,"Dysphagia, Grade 1",2 (3) number of patients (%)
same,"Dysphagia, Grade 2",0 number of patients (%)
same,"Dysphagia, Grade 3",0 number of patients (%)
same,"Dysphagia, Grade 4",0 number of patients (%)
same,"Dyspnea, Any Grade",3 (4) number of patients (%)
same,"Dyspnea, Grade 1",2 (3) number of patients (%)
same,"Dyspnea, Grade 2",1 (1) number of patients (%)
same,"Dyspnea, Grade 3",0 number of patients (%)
same,"Dyspnea, Grade 4",0 number of patients (%)
same,"Edema limbs, Any Grade",3 (4) number of patients (%)
same,"Edema limbs, Grade 1",3 (4) number of patients (%)
same,"Edema limbs, Grade 2",0 number of patients (%)
same,"Edema limbs, Grade 3",0 number of patients (%)
same,"Edema limbs, Grade 4",0 number of patients (%)
same,"Erythema multiforme, Any Grade",1 (1) number of patients (%)
same,"Erythema multiforme, Grade 1",0 number of patients (%)
same,"Erythema multiforme, Grade 2",1 (1) number of patients (%)
same,"Erythema multiforme, Grade 3",0 number of patients (%)
same,"Erythema multiforme, Grade 4",0 number of patients (%)
same,"Esophagitis, Any Grade",1 (1) number of patients (%)
same,"Esophagitis, Grade 1",1 (1) number of patients (%)
same,"Esophagitis, Grade 2",0 number of patients (%)
same,"Esophagitis, Grade 3",0 number of patients (%)
same,"Esophagitis, Grade 4",0 number of patients (%)
same,"Fatigue, Any Grade",27 (37) number of patients (%)
same,"Fatigue, Grade 1",18 (24) number of patients (%)
same,"Fatigue, Grade 2",5 (7) number of patients (%)
same,"Fatigue, Grade 3",4 (5) number of patients (%)
same,"Fatigue, Grade 4",0 number of patients (%)
same,"Febrile neutropenia, Any Grade",5 (7) number of patients (%)
same,"Febrile neutropenia, Grade 1",0 number of patients (%)
same,"Febrile neutropenia, Grade 2",0 number of patients (%)
same,"Febrile neutropenia, Grade 3",3(4) number of patients (%)
same,"Febrile neutropenia, Grade 4",2 (3) number of patients (%)
same,"Fever, Any Grade",3 (4) number of patients (%)
same,"Fever, Grade 1",2 (3) number of patients (%)
same,"Fever, Grade 2",0 number of patients (%)
same,"Fever, Grade 3",1 (1) number of patients (%)
